TWEAK-Fn14 inh – inhibitors of TWEAK-Fn14 signaling, primary screen, luciferase reporter cells, uHTS. TWEAK-stimulated Fn14 reporter cells, luciferase luminescence, 8 h. inhibition, % at 10 µM. 2% of 360,000 active. AID 1159606, 2016; in the data active means inhibition above about 50%
TROY NFkB inh – inhibitors of TROY-driven NF-kB signaling, primary screen, Q293 LMP1-TROYcd cells, NF-kB luciferase, uHTS. Q293 LMP1-TROYcd NF-kB luciferase reporter, 4 h. inhibition, % at 10 µM. 0.98% of 360,000 active;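 active means compounds whose plate-normalised and pattern-corrected inhibition of the luciferase reporter signal at the single screening dose is 50% or more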
CaV13 FRET inh – Primary screen for inhibitors of IQ motif and Ca2+-dependent inactivation inhibitor domain binding in CACNA1D, Förster resonance energy transfer in living cells, …. inhibition, % at 12.3 µM. HEK cells, CFP/YFP FRET ICDI-IQ, plate reader, 10 min; percent FRET-ratio fall versus neutral wells. 0.098% of 340,000 active. AID 743397;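 active means mean replicate inhibition of at least 30% and at least 1% of replicates passing that level; inconclusive means only one of the two criteria is met; inactive means neither criterion is met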
Xi reactivation – activators of inactive X chromosome reactivation, primary screen, imaging, XiGFP fibroblasts, GFP high-content imaging, set 2 | XiGFP mouse fibroblasts, % GFP-positive cells imaging, 3 d; cells co-treated with 5-aza-dC sensitizer; scaled so ellipticine positive control = 100% | activation, % at 7.58 µM | 0.055% of 360,000 active | AID 743238, 2013;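 active means mean normalized replicate activation at least 10% and every replicate at or above 10%; inconclusive means only one of the two criteria met; inactive means mean below 10% and not all replicates reach 10%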
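Material: XiGFP fibroblasts, SV40-immortalized; Buffer or medium: DMEM containing 5-aza-dC; Compound dosing: single point; Times: 3 days compound exposure.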
LGR2 inh – inhibitors of bursicon-induced LGR2 CRE-luciferase signal, primary screen, cell-based, HEK293, CRE-luciferase reporter, bursicon stimulation. inhibition, % at 9.99 µM. 0.35% of 380,000 active. bursicon-stimulated, 4 h. AID 720647, 2013. Drosophila bursicon receptor LGR2 (rickets);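 active means drop in luminescence signal, shown as inhibition above about 50% in the replicate tests, limit read from the data, passing the limit was not always enough; inconclusive means probably only some replicates passing the limit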;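 further: agonist challenge used bursicon conditioned medium at about half maximal strength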
Hits are given with their value; – = inactive; ? = inconclusive; · = no result given. Rows were chosen to be rich in hits. Some 2% of all compounds tested hit in one or more screens of this group.

SMILES | TWEAK-Fn14 inh | TROY NFkB inh | CaV13 FRET inh | Xi reactivation | LGR2 inh
C[C@H](CO)N1C[C@H](C)[C@H](CN(C)C(=O)Nc2ccc(C(F)(F)F)cc2)Oc2c(NS(=O)(=O)c3ccc(Cl)cc3)cccc2C1=O | · | · | · | – | –
COc1cc(NC(=O)c2cccs2)c(C(=O)OCC(=O)c2cc(C)n(-c3ccc(F)cc3)c2C)cc1OC | 90.1 | 83.2 | – | – | –
CCNC(=S)NNC(=O)c1cc(-c2cccc(OC)c2)nc2ccccc12 | – | – | – | – | –
C[C@@H]1CCCCO[C@H](CN(C)C(=O)c2ccccc2)[C@@H](C)CN([C@H](C)CO)C(=O)c2cc(NC(=O)C3CCCCC3)ccc2O1 | · | · | · | – | –
Cc1ccnc(NC(=O)Nc2cccc(F)c2)c1 | 66 | – | – | · | ·
COc1ccc(/C=N/Nc2ccc(C(=O)O)cc2)cc1Br | 93 | 66 | – | – | 80
COc1ccc(CCNc2oc(-c3ccco3)nc2C#N)cc1 | – | – | – | · | –
O=C(Nc1nccs1)c1ccc(Br)c(S(=O)(=O)N2CCCC2)c1 | 97 | – | · | – | –
Cc1cc(N/C=C/C(=O)c2ccccc2)ccc1Br | – | – | – | – | –
O=C1S/C(=C\c2ccc(N3CCOCC3)o2)C(=O)N1Cc1ccc(F)cc1 | 51.9 | – | · | · | ·
Cc1ccc(NC(=O)CSc2nccn(-c3ccc4c(c3)OCCO4)c2=O)cc1 | – | – | – | – | –
O=C(CNC(=O)/C(=C\c1ccccc1)NC(=O)c1ccc(Br)cc1)OCc1ccccc1 | 73.0 | · | · | · | ·
Cn1nc(-c2ccccc2)cc1NC(=O)c1ccccc1 | – | – | – | – | –
Cc1ccc(C)c(-c2nc3cc(N)ccc3o2)c1 | 67 | · | – | · | ·
Cc1[nH]c(=O)c(C(=O)/C=C/c2ccccc2F)c2c1CCCC2 | 89 | 50 | – | · | 86
CCN1CCN(CCNC(=O)c2ccc(/C=C3/Sc4ccccc4N(Cc4cccc(Cl)c4)C3=O)cc2)CC1 | – | 83 | – | – | 52
CCOC(=O)N1CCN(S(=O)(=O)c2ccc(Cl)cc2)CC1 | – | – | – | – | –
Cc1ccc(-c2ccc(CCC(=O)O)n2NC(=O)c2ccco2)cc1 | 77.0 | · | · | · | ·
CCN(CC)c1ccc(-c2nn3c(-c4n[nH]c5c4CCC5)nnc3s2)cc1 | – | 51.6 | – | · | ·
Cc1nc(SCC(=O)Nc2nccs2)c(C#N)c(C)c1C | 76 | 73 | – | – | –
C[C@H]1CN([C@@H](C)CO)C(=O)c2cc(C#Cc3cccnc3)cnc2O[C@H]1CN(C)Cc1ccccc1 | · | · | · | – | –
COCC(=O)N1CC2(CCN(Cc3ccccc3)CC2)c2c([nH]c3cc(OC)ccc23)[C@@H]1CO | · | · | · | – | –
COc1cc(OC)c(OC)cc1CNCCNC(=O)c1ccco1 | 96.0 | – | – | – | –
C[C@@H]1CN([C@@H](C)CO)S(=O)(=O)c2ccc(C#C[C@@H](C)O)cc2O[C@H]1CN(C)CC1CCCC1 | · | · | · | – | –
Cc1noc(C)c1NC(=O)Nc1ccc2c(c1)C(=O)N([C@H](C)CO)C[C@H](C)[C@H](CN(C)S(=O)(=O)c1ccc(F)cc1)O2 | · | · | · | – | –
SMILES | TWEAK-Fn14 inh | TROY NFkB inh | CaV13 FRET inh | Xi reactivation | LGR2 inh
NC(=O)c1cc2c3ccccc3ccn2c1-c1ccccc1 | 52 | – | – | – | –
Nc1cccc2c1C(=O)N(C(=O)/C=C/c1ccc(F)cc1)C2=O | 83.9 | – | – | – | –
O=C(c1ccccc1)N1C[C@@H]2[C@H](c3ccccc31)[C@H](CO)N2C(=O)c1cccc(F)c1 | · | · | · | – | –
COc1ccc(-c2cc3nc4n(c(=O)c3s2)CCC4)cc1 | 95.0 | 62.3 | – | · | 87.0
CO[C@H]1CC[C@H]2CCN(C)C(=O)[C@@H](C)N(C)C(=O)c3cc(C#N)ccc3OC[C@H]1O2 | · | · | · | – | –
Cc1ccc(CNc2ccc3c(c2)ncn3C(C)(C)C)cc1 | – | 63 | – | – | –
Cc1ccc(S(=O)(=O)N(C)Cc2ccc(C(=O)N/N=C/c3ccc(OC(F)F)cc3OC(F)F)cc2)cc1 | 59.7 | – | – | – | ·
Cc1ccc(S(=O)(=O)N2[C@@H](c3ccc(C(C)(C)C)cc3)C(C(=O)O)=CC[C@H]2c2ccc(Cl)c(Cl)c2)cc1 | – | – | – | – | –
Cc1noc(C)c1C(=O)N1CCCC(C(=O)c2ccc(Cl)cc2)C1 (configuration not stated) | – | – | – | – | –
O=C1/C(=C\c2cccc(O)c2O)SC(=S)N1Cc1ccccc1 | – | – | – | – | ·
OC(CSc1ccccc1Cl)CN1CCN(c2ccccc2F)CC1 (configuration not stated) | – | 63 | – | · | –
CCC(C)n1c(=N)c(C#N)cc2c(=O)n3cc(C)ccc3nc21 (configuration not stated) | – | – | 57 | – | –
COc1ccc(N(C)S(=O)(=O)c2cccc(C(=O)OCC(=O)c3c(N)n(C)c(=O)n(C)c3=O)c2)cc1 | 71 | 65 | – | – | –
O=C(Cc1ccccn1)N[C@H]1CC[C@H](CC(=O)N2CCCCC2)O[C@@H]1CO | · | · | · | – | –
Cc1ccccc1S(=O)(=O)N1CC(=O)N2[C@H](CO)[C@@H](c3ccc(C#Cc4ccccc4)cc3)[C@@H]2C1 | · | · | · | – | –
Cc1ccccc1S(=O)(=O)N1CC[C@@H]2[C@H]1c1cc(C#Cc3ccccc3)ccc1N[C@@H]2CO | · | · | · | – | –
Cc1sc(NC(=O)CSc2nnc(COc3ccccc3)n2C)c(C#N)c1C | – | – | – | · | ·
CN(C)S(=O)(=O)c1ccc(-c2csc(N/N=C/c3ccco3)n2)cc1 | 103.9 | 70.8 | – | – | 101.9
CC1(c2ccccc2)NC(=O)N(CC(=O)NCCC2=CCCCC2)C1=O (configuration not stated) | – | 57 | – | · | ·
NNC(=O)COc1ccc(F)cc1 | – | – | – | – | –
COc1ccc(-c2cc(-c3nc4ccccn4c3NCc3ccccc3)ccc2OC)cc1 | – | – | – | – | 100
CCSc1nc2ccccc2n1C(=O)/C=C\c1ccc(OC)c(OC)c1 | 91.0 | – | – | · | ·
O=C(CN1CCC(n2nnc3cc(C(F)(F)F)ccc32)CC1)Nc1ccc2c(c1)OCCO2 | 75 | 64 | – | · | ·
Cn1ncc2c(Nc3ccc(Br)cc3)nc(Nc3ccc(Br)cc3)nc21 | 53 | – | – | – | –
C[C@@H]1CN([C@@H](C)CO)C(=O)Cc2cc(NC(=O)CCCN(C)C)ccc2O[C@H]1CN(C)C(=O)Nc1ccc(F)cc1 | · | · | · | – | –
COc1ccc(S(=O)(=O)N2c3ccccc3OCC2c2ccccc2)cc1 (configuration not stated) | 79 | – | – | · | ·

Screening results from PubChem BioAssay.
